# Screens deposited in PubChem BioAssay by several laboratories.
# Sampled rows, rich in hits. Any-hit rate of the full collection: about 4.9%.
# NPY-Y1 PAM-ag – human NPY-Y1 potentiation or agonism, primary screen. P25929. NPY-Y1 expressing cells, potentiator/agonist activation. activation, % at 3.6 µM. 220,000 tested, 0.37% active. AID 1304; in the data active means activation above about 33%, passing the limit was not always enough;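 further: cells stimulated with NPY at EC10 then isoproterenol at EC100; 0% = low agonist plus stimulus and 100% = saturating agonist plus stimulus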
# NPY-Y2 antag – NPY-Y2 (human) receptor antagonism | P49146 | NPY-Y2 expressing cells, antagonist mode | inhibition, % at 2.7 µM | 140,000 tested, 0.99% active | AID 793; in the data active means inhibition above about 17%;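 further: 0% = vehicle with agonist challenge and 100% = reference antagonist with challenge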
# Target sequence (P49146 whole entry, looked up): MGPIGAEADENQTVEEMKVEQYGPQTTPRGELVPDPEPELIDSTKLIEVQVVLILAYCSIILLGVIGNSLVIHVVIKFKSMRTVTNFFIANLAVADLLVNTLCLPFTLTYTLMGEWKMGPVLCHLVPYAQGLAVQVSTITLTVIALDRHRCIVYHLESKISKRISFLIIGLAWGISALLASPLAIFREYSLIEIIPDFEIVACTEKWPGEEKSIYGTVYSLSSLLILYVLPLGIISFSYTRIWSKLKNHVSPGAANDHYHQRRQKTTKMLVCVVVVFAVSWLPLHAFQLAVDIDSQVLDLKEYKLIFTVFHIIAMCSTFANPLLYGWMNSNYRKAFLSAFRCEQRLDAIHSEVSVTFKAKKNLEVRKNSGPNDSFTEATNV
# WT yeast gro inh – growth inhibition of WT yeast, mitochondrial fusion screen | mitochondrial fusion phenotypic screen, WT strain | inhibition, % at 10 µM | 190,000 tested, 2.1% active | AID 1362; in the data active means inhibition above about 58%; tested in S. cerevisiae
# NPY2 pot ag – human NPY-Y2 potentiation or agonism, primary screen; AID 1359; P49146; 220,000 tested, 0.45% active; activation, % at 3.6 µM; cells expressing NPY-Y2, potentiator/agonist read-out; in the data active means activation above about 27%;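 further: cells stimulated with NPY near EC25 plus isoproterenol at EC100; 0% = vehicle plus submaximal agonist and 100% = vehicle plus saturating agonist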
# NPY Y1 blocker – blocks the human neuropeptide Y Y1 receptor. P25929. HEK293-CNG Y1 cells, membrane potential fluorescence; NPY at EC95, then isoproterenol. inhibition, % at 3.6 µM. 200,000 tested, 1% active. AID 1040;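 active means inhibition above the campaign mean inhibition of all tested compounds plus 3 SD, cut at about 20% in these data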;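 further: 0% = DMSO wells given NPY plus isoproterenol and 100% = isoproterenol alone without NPY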
#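 System: HEK293 cells with Y1 receptor plus CNG channel / Probe or stimulus: NPY 25 nM then isoproterenol 1 µM plus Ro 20-1724 25 µM / Compound: one concentration, 3.6 µM, in 0.4% DMSO / Schedule: compound incubation 1 h at room temperature, readout 45 min post-stimulation / Measured by: membrane potential fluorescence / Read-out: % inhibition of NPY effect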
# RAM inhibit – inhibitors of the yeast RAM network. S. cerevisiae dse1pr::URA3 reporter, 5-FOA growth OD615, 2 d; analog-sensitive cbk1-as2 kinase mutant strain. inhibition, % at 50 µM. 190,000 tested, 1.8% active;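 active means inhibition above a set limit, 3 SD over mean compound inhibition, cut at about 8.4% in these data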;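 further: 0% = DMSO-only wells with no growth and 100% = 10 µM 1-NA-PP1 full growth; inhibition rescues growth on 5-FOA so higher OD means more RAM inhibition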
# Numbers without * were called inactive; . = no result given.
SMILES,NPY-Y1 PAM-ag,NPY-Y2 antag,WT yeast gro inh,NPY2 pot ag,NPY Y1 blocker,RAM inhibit
CCc1n[nH]c(=S)n1/N=C/c1ccc2c(c1)OCO2,-6,4,15,-15,5,2
COc1ccc(CSc2nnc(Cc3sc(-c4ccccc4)nc3-c3ccccc3)o2)cc1,-47,6,-1,-24,15,9.6*
CCN(CC(=O)NCc1ccc(F)cc1)C(=O)/C=C/c1cccs1,-5,.,6,9,-1,-1
COCCCn1c(-c2ccc(S(=O)(=O)N3CCOCC3)cc2)csc1=Nc1ccccc1,-2,1,13,7,1,3
CCOc1ccc(S(=O)(=O)N2CCCCC2)c(C)c1C,-9,.,31,-14,5,0
COCCCNC(=S)NNC(=S)Nc1ccc(OC)cc1,9,.,.,-29,.,.
COc1ccc(NC(=S)NC(NC(=O)c2cccc(C)c2)C(Cl)(Cl)Cl)c([N+](=O)[O-])c1 (configuration not stated),-29,5,4,3,3,7
CN(C)S(=O)(=O)c1ccc(N2CCCC2)c(C(=O)Nc2nc(-c3cc(F)ccc3F)cs2)c1,-14,2,15,-3,5,9.2*
O=C(CCC1CCCC1)Nc1ccccc1-c1ccccc1,-5,6,44,-11,-4,1
Cc1ncsc1C(=O)Nc1nc2c(s1)CC(C)CC2 (configuration not stated),-12,0,65*,8,-3,1
Cc1ccc(C)c(N2CCN(c3ccc(N4C(=O)COCC4=O)cc3[N+](=O)[O-])CC2)c1,6,-1,4,5,4,2
COC(=O)c1ccc(OCC(=O)c2ccccc2OC)cc1,-13,7,7,-10,17,4
COC(=O)c1c(NC(NC(=O)C(C)(C)C)C(Cl)(Cl)Cl)sc2c1CCC2 (configuration not stated),0,2,71*,-6,5,3
Oc1ccc(/C=C/c2nc(-c3ccccc3O)n(-c3ccccc3)n2)cc1,-9,-1,79*,-14,4,3
Cc1ccc(C(=O)N/N=C/C=C/c2ccccc2)cc1,-5,.,3,-21,11,1
Cc1onc(-c2ccccc2)c1C(=O)N/N=C/C(Br)=C/c1ccccc1,-13,1,82*,1,-2,-1
Cc1cc(N2CCN(C)CC2)nc2ccc(NC(=S)N3CCN(c4ccc(Cl)cc4)CC3)cc12,3,.,97*,-4,1,0
CCN(c1cccc(C)c1)S(=O)(=O)c1ccc2c3c(cccc13)C(=O)N2,-3,-1,-8,-2,-6,8.5*
COc1ccc(OC)c(S(=O)(=O)N2CCC(C(=O)NC(C)c3ccccc3)CC2)c1 (configuration not stated),-5,-1,-23,9,4,0
COc1ccccc1OCCC(=O)OCC(=O)NCc1ccc(Cl)cc1,-3,.,-7,-3,4,2
CC(CO)Nc1nc(SCc2ccccc2)nc2sc3c(c12)CCC3 (configuration not stated),-20,-1,75*,0,10,1
C/C(=N\NC(=S)NCc1ccccc1)c1ccc2ccccc2c1,-27,7,64*,-11,7,6
Cc1ccc(S(=O)(=O)NN2C(=O)/C(=C/c3cccn3C)SC2=S)cc1,-42,9,51,-26,28*,5
COc1ccc(C2CC(=O)C3=C(C2)Nc2ncnn2C3c2ccccc2C)cc1 (configuration not stated),-11,-3,10,6,3,3
Oc1ccc(Br)cc1C=Nc1ccc2c3c(cccc13)CC2,-6,0,-1,4,5,10*
SMILES,NPY-Y1 PAM-ag,NPY-Y2 antag,WT yeast gro inh,NPY2 pot ag,NPY Y1 blocker,RAM inhibit
Cc1cc(NC(=O)c2cc(C(C)C)on2)nn1Cc1ccc(Cl)cc1,-5,6,34,9,8,9.3*
CCC(C)(C)n1nnnc1C(C(C)C)N(Cc1cccnc1)Cc1ccco1 (configuration not stated),9,.,7,13,7,1
CCOC(=O)c1c(NC(=O)C2COc3ccccc3O2)sc(C(C)=O)c1C (configuration not stated),11,4,3,15,-1,3
CN(C)CCCN(C(=O)COc1ccccc1)c1nc2ccc(Cl)cc2s1,4,.,26,-1,0,2
COC(=O)/C(=N/Nc1ccc(C)cc1)N1CCCc2ccccc21,1,19*,22,-6,29*,1
N#C[C@H]1[C@H](c2ccccc2)[C@](C#N)(C(=O)c2ccccc2)[C@@H]2C=Cc3ccccc3N21,-5,0,63*,-5,-1,4
COc1cc(/C=C/c2ccc(O)cc2)cc(OC)c1,2,.,58*,-23,2,.
O=S(Cc1ccc(Br)cc1)Cc1nnc(SCc2ccc(Br)cc2)n1-c1ccccc1 (configuration not stated),-12,6,82*,-14,7,5
COc1ccccc1OCCCOc1ccc(C)cc1Br,-14,4,53,4,-2,4
COc1cccc(C(=O)N(Cc2cccs2)C2CCS(=O)(=O)C2)c1 (configuration not stated),21,.,.,5,.,.
COCCn1cc(C(=O)NCc2ccco2)c2c3ccccc3n(C)c2c1=O,-22,.,1,-2,9,3
CCCC(c1nnnn1C(C)(C)C)N1CCN(c2ccccc2)CC1 (configuration not stated),15,.,2,-1,21*,0
CCn1c2c(c(=N)c3c1CCC3)CCCC2,16,.,.,-18,.,.
CC1=CN2C(=NC(=O)CC2(C)C(=O)N(CC(=O)NC2CCCC2)c2cc(C)cc(C)c2)C=C1 (configuration not stated),-8,.,2,-6,5,1
Cc1cccc(C(=O)NC(=S)Nc2ccc(Cc3ccncc3)cc2)c1,-33,2,61*,-10,6,0
O=C(Cc1ccccc1)N/N=C/c1ccc(-c2ccc([N+](=O)[O-])cc2)o1,3,-3,-6,8,-1,3
C/C(NC(=O)c1cccs1)=C1\C(=O)C[C@@H]2[C@H]1C2(C)C,-13,5,18,-11,22*,2
Clc1ccc2c(N/N=C/c3ccc(Br)cc3)ccnc2c1,-6,-4,99*,2,-1,2
O=C1Cc2ccccc2C(=O)N1OCc1ccc(Cl)cc1Cl,-1,.,12,6,-6,2
COc1cccc(-c2nc(CS(=O)(=O)CC(=O)N3CCc4ccccc4C3)c(C)o2)c1,-18,3,1,-8,6,2
COc1ccc(-c2noc(-c3ccccc3C(=O)Nc3cccc(OC)c3)n2)cc1,-80,24*,22,-14,43*,7
Cc1ccc(C(C(=O)NC2CCCC2)N(Cc2ccc3c(c2)OCO3)C(=O)Cc2cccs2)cc1 (configuration not stated),-19,22*,11,9,15,1
Cc1ccc2oc(=O)c3cc(C(=O)NCc4ccco4)sc3c2c1,4,45*,5,1,22*,4
